In ChEMBL document CHEMBL4334504 (J Med Chem, 2019) one finds MIC, Cp and Activity data, which are given here for 1 compound.

The nature of series [1]: Effect on growth of Lactobacillus gasseri EX336960VC03 HM 400 measured after 48 hrs in 5% CO2 by CLSI method. Conditions: lactobacillus gasseri ex336960vc03, 48 h.
Series [2] deals with Clostridioides difficile. As to the kind of experiment: Antibacterial activity against Clostridium difficile VPI 10463 ATCC 43255 assessed as bacterial growth inhibition incubated for 48 hrs under anaerobic condition by CLSI protocol based assay. The class given is functional. Conditions: ATCC 43255 VPI 10463, 48 h. In short, it runs like this: (§1)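 Broth microdilution following CLSI guidance. Strains pre-grown anaerobically on BHIS agar (BHI plus yeast extract, vitamin K1, hemin) at 37 °C for 48 h. ~10^5 CFU/mL in BHIS broth added to serial compound dilutions. Incubated anaerobically at 37 °C for 48 h. MIC is the lowest concentration showing visible growth inhibition.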

For series [3], the system named is Lacticaseibacillus paracasei. As to the kind of experiment: Effect on growth of Lactobacillus casei ATCC 334 measured after 48 hrs in 5% CO2 by CLSI method.
A short description of series [4]: Drug level in CDI patient plasma at 200 mg, po administered every 12 hrs for 10 days and measured 3 to 5 hrs post last dose by LC-MS/MS analysis. Conditions: human, in vivo. In kind it is ADME, organism-based.
Series [5] in a line: Effect on growth of Lactobacillus crispatus JV-V01 HM 103 measured after 48 hrs in 5% CO2 by CLSI method. Conditions: lactobacillus crispatus jv-v01, 48 h.
Series [6] concerns Bifidobacterium bifidum. As to the kind of experiment: Effect on growth of Bifidobacterium bifidum 212A ATCC 11863 measured after 48 hrs in anerobic conditions by CLSI method. In kind it is organism-based. Particulars: in vivo.
Series [7] concerns Clostridioides difficile. As to the kind of experiment: Antibacterial activity against Clostridium difficile 4118 ATCC BAA 1870 assessed as bacterial growth inhibition incubated for 48 hrs under anaerobic condition by CLSI protocol-based assay. Particulars: 4118 ATCC BAA 1870, 48 h. The class given is functional. In short, it runs like this:
as §1

The subject of series [8] is Clostridioides difficile. As to the kind of experiment: Bactericidal activity against Clostridium difficile 4118 ATCC BAA 1870 assessed as reduction in bacterial colony forming units at 8 fold MIC preincubated followed by re-plating on BHIS agar plate and measured after 24 hrs under anaerobic condition by time-kill assay. The class given is functional, organism-based.

Structures are written as SMILES. In brackets after ≈: the same amount, converted by molar mass. Activity calls are given as the source filed them. The rule behind the calls is not given here.

As for `CCc1c(Cl)c(O)c(Cl)c(O)c1C(=O)O[C@H]1[C@H](O)[C@H](OC)[C@H](OC/C2=C\C=C\C[C@H](O)/C(C)=C/[C@H](CC)[C@@H](O[C@@H]3OC(C)(C)[C@@H](OC(=O)C(C)C)[C@H](O)[C@@H]3O)/C(C)=C/C(C)=C/C[C@@H]([C@@H](C)O)OC2=O)O[C@@H]1C` [FIDAXOMICIN], the MIC entry in series [1] is “<= 2 uM”; in series [2] it was 0.1 µM (≈ 0.106 µg/mL); in series [3], above 242 µM; in series [5], 30 µM (≈ 31.7 µg/mL); in series [6], above 242 µM; in series [7], 0.1 µM (≈ 0.106 µg/mL). In addition, the Cp in series [4] was in the range of 0.025 to 0.05 µg/mL. Further, the result in series [8] was Active.
